Columns and labels:
[1] = molecular target: T1, Sterol O-acyltransferase 1 (Rattus norvegicus) (UniProt O70536); experiment: In vitro inhibitory activity against acyl coenzyme A:cholesterol acyltransferase (ACAT); set-up: concentration or dose not given beside the values; details: concentration not given here
T1 sequence (whole entry): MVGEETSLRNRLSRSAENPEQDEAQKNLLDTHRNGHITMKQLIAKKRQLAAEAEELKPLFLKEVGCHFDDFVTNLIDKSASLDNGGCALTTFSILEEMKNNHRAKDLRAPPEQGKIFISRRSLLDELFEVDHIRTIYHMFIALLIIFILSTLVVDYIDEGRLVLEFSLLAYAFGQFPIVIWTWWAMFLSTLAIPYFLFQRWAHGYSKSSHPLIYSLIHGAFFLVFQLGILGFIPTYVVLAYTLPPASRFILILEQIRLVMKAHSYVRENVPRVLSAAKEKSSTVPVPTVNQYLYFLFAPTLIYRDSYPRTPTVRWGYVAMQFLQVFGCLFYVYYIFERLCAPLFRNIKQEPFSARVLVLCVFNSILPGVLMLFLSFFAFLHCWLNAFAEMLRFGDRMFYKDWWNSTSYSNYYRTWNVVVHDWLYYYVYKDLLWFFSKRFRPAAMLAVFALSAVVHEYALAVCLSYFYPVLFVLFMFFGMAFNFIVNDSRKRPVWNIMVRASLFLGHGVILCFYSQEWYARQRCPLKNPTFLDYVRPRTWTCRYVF
Outline: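 ACAT enzyme from rat adrenal homogenate in 0.2 M KH2PO4 buffer pH 7.4, 1000g 15 min 5 °C supernatant (microsomal fraction). Supernatant + BSA (50 mg/mL) + compound at final 5.2 μg/mL + buffer preincubated 10 min 37 °C; [14C]oleoyl-CoA (0.4 μCi) added, 30 min 37 °C. Lipids extracted, TLC; cholesteryl ester zone counted. Mean % inhibition vs no-compound control; Student's t test.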

[2] = test system: Rattus norvegicus; experiment: In vivo triglyceride lowering activity, dosed at 0.03 % of the diet; format: functional
Outline: (§1)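 Male CFE or CD-1 Sprague-Dawley rats, 140-150 g; 8 per control group, 4 per test group. Compound mixed into ground chow (w/w) via MeOH-CHCl3 (1:3) solution, solvent evaporated; controls got solvent-treated chow. Fed ad libitum 5 days, food intake monitored, killed fed and bled. Serum sterols and triglycerides by adapted autoanalyzer methods; mean percent of control, Student's t test.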

[3] = test system: Rattus norvegicus; experiment: In vivo sterol lowering activity dosed at 0.10 % of the diet; format: functional; outline: as §1
[4] = test system: Rattus norvegicus; experiment: In vivo Triglyceride lowering activity at dose as 0.01 % of the diet; format: functional; outline: as §1
[5] = test system: Rattus norvegicus; experiment: In vivo triglyceride lowering activity dosed at 0.10 % of the diet; format: functional; outline: as §1
[6] = test system: Rattus norvegicus; experiment: In vivo Sterol lowering activity at dose as 0.01 % of the diet; format: functional; outline: as §1
[7] = test system: Rattus norvegicus; experiment: In vivo Sterol lowering activity at dose as 0.03 % of the diet; format: functional; outline: as §1
[8] = test system: Rattus norvegicus; experiment: In vivo Triglyceride lowering activity at dose as 0.025 % of the diet; format: functional; outline: as §1
[9] = test system: Rattus norvegicus; experiment: In vivo Sterol lowering activity at dose as 0.025 % of the diet.; format: functional; outline: as §1
[10] = test system: Rattus norvegicus; experiment: In vivo Sterol lowering activity at dose as 0.05 % of the diet.; format: functional; outline: as §1
[11] = test system: Rattus norvegicus; experiment: In vivo Sterol lowering activity at dose as 0.10 % of the diet.; format: functional; outline: as §1
[12] = test system: Rattus norvegicus; experiment: In vivo triglyceride lowering activity dosed at 0.05 % of the diet; format: functional; outline: as §1
[13] = test system: Rattus norvegicus; experiment: In vivo Sterol lowering activity at dose as 0.05 % of the diet; format: functional; outline: as §1
[14] = test system: Rattus norvegicus; experiment: In vivo Triglyceride lowering activity at dose as 0.05 % of the diet.; format: functional; outline: as §1
[15] = test system: Rattus norvegicus; experiment: In vivo Triglyceride lowering activity at dose as 0.03 % of the diet.; format: functional; outline: as §1
[16] = test system: Rattus norvegicus; experiment: In vivo triglyceride lowering activity, dosed at 0.01 % of the diet.; format: functional; outline: as §1
[17] = test system: Rattus norvegicus; experiment: In vivo triglyceride lowering activity, dosed at 0.10 % of the diet.; format: functional; outline: as §1

Row | inhibition [1] | SMILES | serum triglycerides, percent of control [2] | serum sterol, percent of control [3] | Diet [4] | serum triglycerides, percent of control [5] | Diet [6] | Diet [7] | Diet [8] | Diet [9] | Diet [10] | serum sterol, percent of control [11] | Diet [12] | Diet [13] | Diet [14] | Diet [15] | Diet [16] | Diet [17] | Diet [11]
1 | < 57% | O=C(O)c1ccc(NCCCCCCCCCCCCc2cccs2)cc1 | <50% | <70% | <59% | <42% | 85% | <81% | – | – | – | – | – | – | – | – | – | – | –
2 | 19% | CCCCCCCCCCCc1nc(CNc2ccc(C(=O)O)cc2)c[nH]1.Cl | <71% | 100% | 79% | <70% | 99% | 93% | – | – | – | – | – | – | – | – | – | – | –
3 | 22% | Cl.O=C(O)c1ccc(NCCCCCCCCCCCn2ccnc2)cc1 | <48% | 113% | 74% | <47% | 95% | 99% | – | – | – | – | – | – | – | – | – | – | –
4 | < 71% | C=C(CCCCCCCCCC)CCCCCNc1ccc(C(=O)O)cc1 | <64% | <53% | <65% | <30% | <81% | <85% | – | – | – | – | – | – | – | – | – | – | –
5 | < 32% | CCCCCCCCc1ccc(CNc2ccc(C(=O)OCC)cc2)s1 | <59% | 82% | 100% | <61% | 97% | 90% | – | – | – | – | – | – | – | – | – | – | –
6 | < 72% | CCOC(=O)c1ccc(NCCCCCCCCCCCn2ccnc2)cc1 | 92% | 89% | 78% | <57% | 89% | 100% | – | – | – | – | – | – | – | – | – | – | –
7 | 61% | CCOC(=O)c1ccc(NCCCc2ccccc2)cc1 | – | 79% | – | 57% | – | – | 77% | 94% | – | – | 56% | 77% | – | – | – | – | –
8 | 9% | O=C(O)c1ccc(NCCc2ccccc2)cc1 | – | 88% | – | 48% | – | – | 64% | 90% | 84% | – | – | – | 70% | – | – | – | –
9 | < 35% | O=C(O)c1ccc(NCCCCCCCCc2ccccc2)cc1 | 56% | 84% | <54% | 74% | 90% | <78% | – | – | – | – | – | – | – | – | – | – | –
10 | 15% | CCCCCCCCc1ccc(CNc2ccc(C(=O)O)cc2)s1 | 70% | <72% | 82% | 70% | 85% | <76% | – | – | – | – | – | – | – | – | – | – | –
11 | 2% | O=C(O)c1ccc(NCCCc2ccc(OCc3ccccc3)cc2)cc1 | – | – | – | 60% | – | – | 67% | 90% | 96% | 93% | 69% | – | – | – | – | – | –
12 | < 53% | O=C(O)c1ccc(NCCCCCCCCCC/C=C/c2cccs2)cc1 | <59% | <73% | 69% | <41% | <84% | <83% | – | – | – | – | – | – | – | – | – | – | –
13 | < 27% | CCCCCCCCc1ccc(CCCNc2ccc(C(=O)O)cc2)s1 | 72% | <78% | 76% | <57% | 88% | <92% | – | – | – | – | – | – | – | – | – | – | –
14 | 25% | CCOC(=O)c1ccc(NCCCc2ccc(F)cc2)cc1 | – | 81% | – | – | 83% | 78% | – | – | – | – | – | – | – | 71% | 90% | 68% | –
15 | 50% | CCOC(=O)c1ccc(NCCCc2ccc(OCc3ccccc3)cc2)cc1 | – | – | – | 56% | – | – | 56% | 86% | 86% | – | 46% | – | – | – | – | – | 96%
16 | < 63% | CCOC(=O)c1ccc(NCCCCCCCCCCc2ccccc2)cc1 | <58% | <89% | 77% | <77% | 100% | <84% | – | – | – | – | – | – | – | – | – | – | –

More lines, now with the values behind:

Row | SMILES | inhibition [1] | serum triglycerides, percent of control [2] | serum sterol, percent of control [3] | Diet [4] | serum triglycerides, percent of control [5] | Diet [6] | Diet [7] | Diet [8] | Diet [9] | Diet [10] | serum sterol, percent of control [11] | Diet [12] | Diet [13] | Diet [14] | Diet [15] | Diet [16] | Diet [17] | Diet [11]
17 | O=C(O)c1ccc(NCCc2ccc(F)cc2)cc1 | 0% | – | – | – | 54% | – | – | 72% | 104% | 86% | 91% | 50% | – | – | – | – | – | –
18 | CCCCCCCCCC/C=C/CCCNc1ccc(C(=O)[O-])cc1.[Na+] | – | 117% | <82% | 112% | <63% | 86% | 93% | – | – | – | – | – | – | – | – | – | – | –
19 | C=CCCCCCCCC/C=C/CCCNc1ccc(C(=O)[O-])cc1.[Na+] | – | – | 86% | – | 87% | 88% | 92% | 106% | – | – | – | 90% | – | – | – | – | – | –
20 | CCCCCCCCCCCCNc1ccc(C(=O)[O-])cc1.[Na+] | – | <56% | 88% | <72% | <34% | 89% | 92% | – | – | – | – | – | – | – | – | – | – | –
21 | CCCCCCCCCCCCCCCCCCNc1ccc(C(=O)[O-])cc1.[Na+] | – | <76% | 79% | 90% | <52% | <84% | 86% | – | – | – | – | – | – | – | – | – | – | –
22 | CCCCCCCCCCCCCCCCNc1ccc(C(=O)[O-])cc1.[Na+] [CETABEN SODIUM] | – | <60% | <60% | <75% | <41% | 90% | <76% | – | – | – | – | – | – | – | – | – | – | –
23 | CCCCCCCCCCCCCCCCNc1ccc(C(=O)O)cc1 [CETABEN] | – | <45% | <54% | <71% | <31% | <72% | <71% | – | – | – | – | – | – | – | – | – | – | –
24 | CCOC(=O)c1ccc(NC/C=C/c2ccccc2)cc1 | – | – | 84% | – | 60% | – | – | 73% | 92% | 86% | – | 58% | – | – | – | – | – | –
25 | O=C(O)c1ccc(NCc2ccc(-c3ccccc3)cc2)cc1 | 7% | – | – | – | 42% | – | – | 61% | 98% | 98% | 90% | 70% | – | – | – | – | – | –
26 | O=C(O)c1ccc(NC/C=C/c2ccccc2)cc1 | 0% | 43% | – | – | 44% | 86% | 70% | – | – | – | 96% | – | – | – | – | 85% | – | –
27 | CCOC(=O)c1ccc(NCc2ccc(OC)cc2)cc1 | 49% | – | – | – | 48% | – | – | 73% | 95% | 92% | 94% | 62% | – | – | – | – | – | –
28 | CCCCCCCCCCCCCCCCCCCNc1ccc(C(=O)[O-])cc1.[Na+] | – | 99% | 98% | 102% | <70% | 93% | 98% | – | – | – | – | – | – | – | – | – | – | –
29 | CCCCCCCCCCCCCNc1ccc(C(=O)[O-])cc1.[Na+] | – | 70% | <76% | <60% | <62% | 110% | 90% | – | – | – | – | – | – | – | – | – | – | –
